The source made the active and inactive calls. The calls are words filed in the database; no cut-off is given here.
How the values were obtained:
[1] = Intrinsic clearance in CD1 mouse liver microsomes at 1 uM preincubated for 5 mins followed by NADPH addition and measured after 45 mins by LC/MS/MS analysis; assay type: ADME, microsome; settings: read-out: CLH
[2] = Hepatic clearance in CD1 mouse liver microsomes at 1 uM preincubated for 5 mins followed by NADPH addition and measured after 45 mins by LC/MS/MS analysis; assay type: ADME, microsome
[3] = Maximum plasma concentration in BALB/c mouse at 25 mg/kg, po via gavage by […]; assay type: ADME, organism-based; parameters: dose 25 mg/kg, route oral
In short: (§1)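 Single oral gavage dose of 25 mg/kg in BALB/c mice; blood sampled at 1, 2, 4, 6, 10, 16, 24 h. Plasma is diluted in PBS with ketoconazole internal standard, extracted with 80% acetonitrile, dried and redissolved. Analysed by reversed-phase HPLC with UV at 291/250 nm, 0.1 μM detection limit. Lifetime is time until undetectable.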

[4] = Plasma concentration in BALB/c mouse assessed as time until the compound becomes undetectable at 25 mg/kg, po via gavage […]; assay type: ADME, organism-based; settings: in vivo; in short: as §1
[5] = Drug uptake in BALB/c mouse heart at 25 mg/kg, po via gavage measured after 4 hrs post dose by […]; assay type: ADME, organism-based; settings: read-out: Drug uptake
In short: (§2)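 BALB/c mice get a single oral gavage dose of 25 mg/kg; tissues are collected 4 h post-dose. About 100 mg tissue is diluted 5-fold in PBS and homogenized. Homogenate is extracted as for plasma (ketoconazole internal standard, acetonitrile extraction) and quantified by HPLC-UV at 291 nm, 0.1 μM detection limit, n=2.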

[6] = Drug uptake in BALB/c mouse lungs at 25 mg/kg, po via gavage measured after 4 hrs post dose by […]; assay type: ADME, organism-based, Lung; settings: read-out: Drug uptake; in short: as §2
[7] = Drug uptake in BALB/c mouse spleen at 25 mg/kg, po via gavage measured after 4 hrs post dose by […]; assay type: ADME, organism-based; settings: read-out: Drug uptake; in short: as §2
[8] = Drug uptake in BALB/c mouse blood at 25 mg/kg, po via gavage measured after 4 hrs post dose by […]; assay type: ADME, organism-based; settings: read-out: Drug uptake; in short: as §2
[9] = Drug uptake in BALB/c mouse brain at 25 mg/kg, po via gavage measured after 4 hrs post dose by […]; assay type: ADME, organism-based; settings: read-out: Drug uptake; in short: as §2
[10] = Drug uptake in BALB/c mouse liver at 25 mg/kg, po via gavage measured after 4 hrs post dose by […]; assay type: ADME, organism-based; settings: read-out: Drug uptake; in short: as §2
[11] = target: Lanosterol 14-alpha-demethylase (Trypanosoma brucei brucei (strain 927/4 GUTat10.1)) (UniProt Q385E8); assay: Inhibition of Trypanosoma brucei […] CYP51 expressed in Escherichia coli using [3-3H]-obtusifoliol as substrate after 60 mins by LC-MS analysis
In short: (§3)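 Reconstituted reaction: 1 μM purified CYP51, 2 μM T. brucei NADPH-P450 reductase, 100 μM dilauroylphosphatidylcholine, isocitrate dehydrogenase/isocitrate regeneration, 50 mM K phosphate pH 7.2, 10% glycerol. [3-3H]sterol substrate at 50 μM final (eburicol for T. cruzi; obtusifoliol for T. brucei and L. infantum) with inhibitor at 1.1 μM final. Preincubate 60 s at 37 °C, start with 100 μM NADPH, run 60 min, EtOAc extraction. Gives % inhibition of 14α-demethylation, triplicate, mean ± SD.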

[12] = target: Sterol 14-alpha demethylase (Trypanosoma cruzi (strain CL Brener)) (UniProt Q7Z1V1); assay: Inhibition of Trypanosoma cruzi Y CYP51 expressed in Escherichia coli using [3-3H]-eburicol as substrate after 60 mins by LC-MS analysis; in short: as §3
[13] = target: Putative lanosterol 14-alpha-demethylase (Leishmania infantum) (UniProt A2TEF2); assay: Inhibition of Leishmania infantum CYP51 expressed in Escherichia coli using [3-3H]-obtusifoliol as substrate after 60 mins by LC-MS analysis; in short: as §3
[14] = target: Sterol 14-alpha demethylase (Trypanosoma cruzi (strain CL Brener), UniProt Q7Z1V1); assay: Binding affinity to Trypanosoma cruzi Y CYP51A expressed in Escherichia coli
In short: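 Recombinant CYP51A from Y strain T. cruzi, expressed in E. coli and purified, titrated spectrally at 0.5 μM P450 in 5 cm path cuvettes with ligand over 0.1–1 μM. Type of absorbance change in difference spectra Δ(A430-A411) plotted against ligand concentration. Apparent Kd obtained by fitting to the Morrison quadratic tight-binding equation by nonlinear regression.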

[15] = target: Putative lanosterol 14-alpha-demethylase (Leishmania infantum, UniProt A2TEF2); assay: Binding affinity to Leishmania infantum CYP51 expressed in Escherichia coli
In short: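 Purified E. coli-expressed L. infantum CYP51 at 0.5 μM is titrated with ligand at 0.1–1 μM in 5 cm path cuvettes. Difference-spectrum absorbance change Δ(A430−A411) is plotted against ligand concentration. Apparent Kd comes from a Morrison (quadratic) tight-binding fit by nonlinear regression.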

Trypanosoma cruzi [16] = assay: Antiparasitic activity against GFP-expressing Trypanosoma cruzi Tulahuen amastigote formss infected in cardiomyocytes assessed as reduction in rate of parasite multiplication within infected cardiomyocytes measured at 72 hrs post infection by fluorescence microscopy; assay type: functional, organism-based
In short: (§4)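 GFP-expressing trypomastigotes (Tulahuen or Y strain) infect cardiomyocyte monolayers at 10 parasites per cell, in DMEM + 10% FBS. Unbound parasites are washed off. At 24 h of infection, inhibitors at 0.5–25 nM in DMSO/DMEM are added and cultured 48 h. Read-out is at 72 h post-infection as GFP fluorescence (RFU) after PBS wash; microscopy uses paraformaldehyde fixation, DAPI and phalloidin stain. Triplicate.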

Trypanosoma cruzi [17] = assay: Antiparasitic activity against GFP-expressing Trypanosoma cruzi Y amastigote formss infected in cardiomyocytes assessed as reduction in rate of parasite multiplication within infected cardiomyocytes measured at 72 hrs post infection by fluorescence microscopy; assay type: functional, organism-based; in short: as §4
Mus musculus [18] = assay: Toxicity in Swiss Webster mouse assessed as effect on animal behavior at 200 mg/kg, po administered as single dose measured after 48 hrs; assay type: organism-based; settings: in vivo
In short: (§5)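 Swiss Webster mice (21–23 g, n=3) get a single oral 200 mg/kg dose, given as in the PK study. They are inspected for toxic and sub-toxic signs per OECD guidelines (behaviour, motility, neurological state, skin, fur), and body weight is tracked 0–48 h. At 48 h, mice are euthanized and organ weights are normalized to body weight. Blood is taken for haematology and plasma biochemistry.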

Mus musculus [19] = assay: Toxicity in Swiss Webster mouse assessed as effect on motility at 200 mg/kg, po administered as single dose measured after 48 hrs; assay type: organism-based; settings: in vivo; in short: as §5
Mus musculus [20] = assay: Toxicity in Swiss Webster mouse assessed as effect on neurological conditions at 200 mg/kg, po administered as single dose measured after 48 hrs; assay type: organism-based; settings: in vivo; in short: as §5
Mus musculus [21] = assay: Toxicity in Swiss Webster mouse assessed as effect on skin at 200 mg/kg, po administered as single dose measured after 48 hrs; assay type: organism-based; settings: in vivo; in short: as §5
Mus musculus [22] = assay: Toxicity in Swiss Webster mouse assessed as effect on fur profile at 200 mg/kg, po administered as single dose measured after 48 hrs; assay type: organism-based; settings: in vivo; in short: as §5
Mus musculus [23] = assay: Toxicity in Swiss Webster mouse at 200 mg/kg, po administered as single dose measured after 48 hrs measured at 48 hrs post dose; assay type: organism-based; settings: in vivo; in short: as §5
Mus musculus [24] = assay: Toxicity in Swiss Webster mouse assessed as alteration in body to organ ratio at 200 mg/kg, po administered as single dose measured after 48 hrs; assay type: organism-based; settings: in vivo; in short: as §5
Mus musculus [25] = assay: Toxicity in Swiss Webster mouse assessed as effect on spleen weight at 200 mg/kg, po administered as single dose measured after 48 hrs; assay type: organism-based; settings: in vivo; in short: as §5
Mus musculus [26] = assay: Toxicity in Swiss Webster mouse assessed as effect on liver weight at 200 mg/kg, po administered as single dose measured after 48 hrs; assay type: organism-based; settings: in vivo; in short: as §5
Mus musculus [27] = assay: Toxicity in Swiss Webster mouse assessed as effect on kidney weight at 200 mg/kg, po administered as single dose measured after 48 hrs; assay type: organism-based; settings: in vivo; in short: as §5
Mus musculus [28] = assay: Toxicity in Swiss Webster mouse assessed as effect on heart weight at 200 mg/kg, po administered as single dose measured after 48 hrs; assay type: organism-based; settings: in vivo; in short: as §5
Mus musculus [29] = assay: Toxicity in Swiss Webster mouse assessed as effect on lung weight at 200 mg/kg, po administered as single dose measured after 48 hrs; assay type: organism-based; settings: in vivo; in short: as §5
Mus musculus [30] = assay: Toxicity in Swiss Webster mouse assessed as effect on body weight at 200 mg/kg, po administered as single dose measured after 48 hrs; assay type: organism-based; settings: in vivo; in short: as §5
Mus musculus [31] = assay: Toxicity in Swiss Webster mouse assessed as effect on biochemical plasma parameters at 200 mg/kg, po administered as single dose measured after 48 hrs; assay type: organism-based; settings: in vivo; in short: as §5

Chain of Putative lanosterol 14-alpha-demethylase (A2TEF2 whole entry): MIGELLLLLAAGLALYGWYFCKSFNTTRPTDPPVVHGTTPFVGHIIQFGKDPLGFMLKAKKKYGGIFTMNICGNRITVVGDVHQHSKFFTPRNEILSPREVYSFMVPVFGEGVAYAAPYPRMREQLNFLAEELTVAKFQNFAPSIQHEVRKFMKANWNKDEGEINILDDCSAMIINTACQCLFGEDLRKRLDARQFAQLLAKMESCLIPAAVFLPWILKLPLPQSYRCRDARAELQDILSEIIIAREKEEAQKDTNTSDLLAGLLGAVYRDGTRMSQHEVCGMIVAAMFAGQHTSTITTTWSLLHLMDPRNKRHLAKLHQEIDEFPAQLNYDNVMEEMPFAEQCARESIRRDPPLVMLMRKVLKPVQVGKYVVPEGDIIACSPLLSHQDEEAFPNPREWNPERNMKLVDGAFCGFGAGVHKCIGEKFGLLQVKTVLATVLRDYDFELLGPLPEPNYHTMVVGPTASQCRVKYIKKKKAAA
Chain of Putative lanosterol 14-alpha-demethylase (Leishmania infantum) (A2TEF2 1-480): as the sequence (A2TEF2 whole entry) above
Chain of Sterol 14-alpha demethylase (Q7Z1V1 whole entry): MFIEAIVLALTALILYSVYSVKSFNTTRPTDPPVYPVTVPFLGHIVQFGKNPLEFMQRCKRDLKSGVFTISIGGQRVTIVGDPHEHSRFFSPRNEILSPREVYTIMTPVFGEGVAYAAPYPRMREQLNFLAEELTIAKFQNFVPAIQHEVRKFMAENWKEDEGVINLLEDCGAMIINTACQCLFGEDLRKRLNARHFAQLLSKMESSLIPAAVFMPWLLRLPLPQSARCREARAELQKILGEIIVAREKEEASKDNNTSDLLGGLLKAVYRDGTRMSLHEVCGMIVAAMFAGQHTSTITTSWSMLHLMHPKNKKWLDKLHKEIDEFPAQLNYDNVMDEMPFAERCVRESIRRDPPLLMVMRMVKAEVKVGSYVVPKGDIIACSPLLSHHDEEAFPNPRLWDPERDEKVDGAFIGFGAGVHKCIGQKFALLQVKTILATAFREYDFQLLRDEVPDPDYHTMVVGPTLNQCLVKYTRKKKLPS
Chain of Sterol 14-alpha demethylase (Trypanosoma cruzi (strain CL Brener)) (Q7Z1V1 whole entry, looked up): as the sequence (Q7Z1V1 whole entry) above
Chain of Lanosterol 14-alpha-demethylase (Trypanosoma brucei brucei (strain 927/4 GUTat10.1)) (Q385E8 1-481): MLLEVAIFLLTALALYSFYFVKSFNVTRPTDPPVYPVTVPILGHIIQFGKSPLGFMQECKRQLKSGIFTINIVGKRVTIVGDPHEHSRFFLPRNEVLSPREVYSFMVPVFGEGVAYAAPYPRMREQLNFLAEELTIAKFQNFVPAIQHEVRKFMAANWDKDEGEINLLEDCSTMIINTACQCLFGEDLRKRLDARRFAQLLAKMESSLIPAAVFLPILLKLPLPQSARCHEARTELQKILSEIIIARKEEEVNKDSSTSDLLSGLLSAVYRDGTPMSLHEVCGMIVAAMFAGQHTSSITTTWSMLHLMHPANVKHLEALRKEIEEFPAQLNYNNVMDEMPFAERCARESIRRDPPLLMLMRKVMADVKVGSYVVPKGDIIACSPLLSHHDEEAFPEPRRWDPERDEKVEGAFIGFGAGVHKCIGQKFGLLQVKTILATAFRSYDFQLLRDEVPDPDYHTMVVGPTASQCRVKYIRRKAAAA

O=C(N[C@@H](Cn1ccnc1)c1ccc(Cl)cc1Cl)c1ccc(-c2nnc(-c3ccc(F)c(F)c3)o2)cc1
CLint scaled at 1 µM [1]: 55.8 mL/min/kg | CLhep predicted at 1 µM [2]: 34.5 mL/min/kg | Cmax [3]: 38 µM | Time [4]: 16 h | concentration at 4 h [5]: 36 µM | concentration at 4 h [6]: 46 µM | concentration at 4 h [7]: 28 µM | concentration at 4 h [8]: 36 µM | concentration at 4 h [9]: 8 µM | concentration at 4 h [10]: 38 µM | inhibition [11]: Active | inhibition [12]: Active | inhibition [13]: Active | Kd [14]: 4.2 nM | Kd [15]: 1.7 nM | EC50 (Trypanosoma cruzi [16]): 1.6 nM | EC50 (Trypanosoma cruzi [17]): 3 nM | Activity (Mus musculus [18]): Non-Toxic | Activity (Mus musculus [19]): Non-Toxic | Activity (Mus musculus [20]): Non-Toxic | Activity (Mus musculus [21]): Non-Toxic | Activity (Mus musculus [22]): Non-Toxic | NOAEL (Mus musculus [23]): > 200 mg/kg | Activity (Mus musculus [24]): Non-Toxic | Activity (Mus musculus [25]): Non-Toxic | Activity (Mus musculus [26]): Non-Toxic | Activity (Mus musculus [27]): Non-Toxic | Activity (Mus musculus [28]): Non-Toxic | Activity (Mus musculus [29]): Non-Toxic | Activity (Mus musculus [30]): Non-Toxic | Activity (Mus musculus [31]): Non-Toxic
